Source: ChEMBL document CHEMBL3098054, “The synthesis of novel taxoids for oral administration” (Bioorg Med Chem, 2014)

How the values were obtained:
[1] = test system: HeLa; experiment: Cytotoxicity against human HeLa cells at 1 uM after 72 hrs by MTT assay; type: functional; settings: read-out: GI
Procedure, shortened: (§1)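 Cells plated at 2000–5000/well, attached overnight at 37 °C. DMSO stocks (100 mM) serially diluted in medium to a final 1 µM, tested in duplicate wells. Exposure 72 h at 37 °C, 5% CO₂. MTT (5 mg/mL, 10 µL) added for 4 h. Lysis in 10% SDS / 5% isopropanol / 0.012 N HCl, then OD read at 580–680 nm.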

[2] = Apparent permeability from apical to basolateral side in human Caco2 cells at 10 uM after 90 mins by LC-MS/MS analysis; type: ADME, cell-based, Caco-2; settings: Caco-2
[3] = test system: MCF7; experiment: Cytotoxicity against human MCF7 cells after 72 hrs by MTT assay; type: functional, cell-based; settings: MCF7, 72 h
Procedure, shortened: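 MCF-7 cells exposed to compound for 72 h and read by MTT. At least six replicate wells per assay, run on three separate occasions. IC₅₀ given as mean with standard deviation.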

[4] = test system: DU-145; experiment: Cytotoxicity against human DU145 cells at 1 uM after 72 hrs by MTT assay; type: functional; settings: DU-145, 72 h, read-out: GI; procedure, shortened: as §1
[5] = test system: HL-60; experiment: Cytotoxicity against human HL60 cells at 1 uM after 72 hrs by MTT assay; type: functional; settings: HL-60, 72 h, read-out: GI; procedure, shortened: as §1
[6] = test system: A-375; experiment: Cytotoxicity against human A375 cells at 1 uM after 72 hrs by MTT assay; type: functional; settings: A-375, 72 h, read-out: GI
Procedure, shortened: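 Cells plated at 2000–5000/well, attached overnight at 37 °C. DMSO stocks (100 mM) serially diluted in medium to a final 1 µM, tested in duplicate wells. MTT (5 mg/mL, 10 µL) added for 4 h. Lysis in 10% SDS / 5% isopropanol / 0.012 N HCl, then OD read at 580–680 nm.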

[7] = test system: HT-29; experiment: Cytotoxicity against human HT-29 cells at 1 uM after 72 hrs by MTT assay; type: functional; settings: HT-29, 72 h, read-out: GI; procedure, shortened: as §1
[8] = test system: A2780; experiment: Cytotoxicity against human A2780 cells at 1 uM after 72 hrs by MTT assay; type: functional; settings: A2780, 72 h, read-out: GI; procedure, shortened: as §1
[9] = test system: MCF7; experiment: Cytotoxicity against human MCF7 cells at 1 uM after 72 hrs by MTT assay; type: functional; settings: MCF7, 72 h, read-out: GI; procedure, shortened: as §1
[10] = test system: NCI-H460; experiment: Cytotoxicity against human NCI-H460 cells at 1 uM after 72 hrs by MTT assay; type: functional; settings: NCI-H460, 72 h, read-out: GI; procedure, shortened: as §1

| Structure (SMILES) | inhibition of growth at 1 µM [1] | Papp A→B at 1.5 h, 10 µM [2] | IC50 [3] | inhibition of growth at 1 µM [4] | inhibition of growth at 1 µM [5] | inhibition of growth at 1 µM [6] | inhibition of growth at 1 µM [7] | inhibition of growth at 1 µM [8] | inhibition of growth at 1 µM [9] | inhibition of growth at 1 µM [10] |
| --- | --- | --- | --- | --- | --- | --- | --- | --- | --- | --- |
| CO[C@H]1C[C@H]2OC[C@@]2(OC(C)=O)[C@H]2[C@H](OC(=O)c3ccccc3)[C@]3(O)C[C@H](OC(=O)[C@H](O)[C@@H](NC(=O)OC(C)(C)C)c4ccccn4)C(C)=C([C@@H](OC(=O)N(C)C)C(=O)[C@]12C)C3(C)C | 100% | 3.02 ×10⁻⁶ cm/s |  |  |  |  |  |  |  |  |
| COC(=O)O[C@H]1C(=O)[C@]2(C)[C@@H](OC)C[C@H]3OC[C@@]3(OC(C)=O)[C@H]2[C@H](OC(=O)c2ccccc2)[C@]23OC(=O)O[C@H]2[C@H](OC(=O)[C@H](O)[C@@H](NC(=O)OC(C)(C)C)c2ccccc2)C(C)=C1C3(C)C |  | < 1.43 ×10⁻⁶ cm/s | 3.24 nM |  |  |  |  |  |  |  |
| CO[C@H]1C(=O)[C@]2(C)[C@@H](OC)C[C@H]3OC[C@@]3(OC(C)=O)[C@H]2[C@H](OC(=O)c2ccccc2)[C@]2(O)C[C@H](OC(=O)[C@H](O)[C@@H](NC(=O)OC(C)(C)C)c3ccccc3)C(C)=C1C2(C)C [CABAZITAXEL] | 98.2% | 3.73 ×10⁻⁶ cm/s |  | 83.1% | 97.8% | 97% | 87.2% | 93.8% | 88.5% | 79.8% |
| CO[C@H]1C(=O)[C@]2(C)[C@@H](OC)C[C@H]3OC[C@@]3(OC(C)=O)[C@H]2[C@H](OC(=O)c2ccccc2)[C@]23OC(=O)O[C@H]2[C@H](OC(=O)[C@H](O)[C@@H](NC(=O)OC(C)(C)C)c2ccccn2)C(C)=C1C3(C)C |  | 3.66 ×10⁻⁶ cm/s | 3.4 nM |  |  |  |  |  |  |  |
| CO[C@H]1C(=O)[C@]2(C)[C@@H](OC(=O)N(C)C)C[C@H]3OC[C@@]3(OC(C)=O)[C@H]2[C@H](OC(=O)c2ccccc2)[C@]2(O)C[C@H](OC(=O)[C@H](O)[C@@H](NC(=O)c3ccccc3)c3ccccc3)C(C)=C1C2(C)C | 103% | 3.27 ×10⁻⁶ cm/s | 64.7 nM | 85.8% | 97.8% | 88.4% | 89.4% | 95.6% | 90.8% | 87.7% |
| COC(=O)O[C@H]1C(=O)[C@]2(C)[C@@H](OC)C[C@H]3OC[C@@]3(OC(C)=O)[C@H]2[C@H](OC(=O)c2ccccc2)[C@]2(O)C[C@H](OC(=O)[C@H](O)[C@@H](NC(=O)c3ccccc3)c3ccccc3)C(C)=C1C2(C)C | 101% | 4.38 ×10⁻⁶ cm/s |  | 86.2% | 96.8% | 94.2% | 88.8% | 95.8% | 95.5% | 86.4% |
| CO[C@H]1C(=O)[C@]2(C)[C@@H](OC(=O)N(C)C)C[C@H]3OC[C@@]3(OC(C)=O)[C@H]2[C@H](OC(=O)c2ccccc2)[C@]2(O)C[C@H](OC(=O)[C@H](O)[C@@H](NC(=O)OC(C)(C)C)c3ccccn3)C(C)=C1C2(C)C | 103% | 4.41 ×10⁻⁶ cm/s | 46.6 nM |  |  |  |  |  |  |  |
| CC[C@H]1OC(=O)[C@H](C)[C@@H](O[C@H]2C[C@@](C)(OC)[C@@H](O)[C@H](C)O2)[C@H](C)[C@@H](O[C@@H]2O[C@H](C)C[C@H](N(C)C)[C@H]2O)[C@](C)(O)C[C@@H](C)C(=O)[C@H](C)[C@@H](O)[C@]1(C)O [ERYTHROMYCIN] |  | 0.58 ×10⁻⁶ cm/s |  |  |  |  |  |  |  |  |
| CO[C@H]1C(=O)[C@]2(C)CC[C@H]3OC[C@@]3(OC(C)=O)[C@H]2[C@H](OC(=O)c2ccccc2)[C@]2(O)C[C@H](OC(=O)[C@H](O)[C@@H](NC(=O)OC(C)(C)C)c3ccccc3)C(C)=C1C2(C)C | 101% | 3.64 ×10⁻⁶ cm/s | 3.33 nM |  |  |  |  |  |  |  |
| CO[C@H]1C(=O)[C@]2(C)[C@@H](OC)C[C@H]3OC[C@@]3(OC(C)=O)[C@H]2[C@H](OC(=O)c2ccccc2)[C@]2(O)C[C@H](OC(=O)[C@H](O)[C@@H](NC(=O)c3ccccc3)c3ccccc3)C(C)=C1C2(C)C | 102% |  |  | 86.4% | 97.2% | 89.7% | 87.5% | 95.2% | 92.1% | 85% |
| CO[C@H]1C[C@H]2OC[C@@]2(OC(C)=O)[C@H]2[C@H](OC(=O)c3ccccc3)[C@]3(O)C[C@H](OC(=O)[C@H](O)[C@@H](NC(=O)c4ccccc4)c4ccccc4)C(C)=C([C@@H](OC(=O)N(C)C)C(=O)[C@]12C)C3(C)C | 102% | 2.94 ×10⁻⁶ cm/s |  | 87.1% | 97.5% | 87.7% | 87.9% | 96.3% | 85.7% | 86.5% |
| CO[C@H]1C(=O)[C@]2(C)[C@@H](OC)C[C@H]3OC[C@@]3(OC(C)=O)[C@H]2[C@H](OC(=O)c2ccccc2)[C@]23OC(=O)O[C@H]2[C@H](OC(=O)[C@H](O)[C@@H](NC(=O)c2ccccc2)c2ccccc2)C(C)=C1C3(C)C | 101% | 1.48 ×10⁻⁶ cm/s | 6.93 nM | 87.8% | 96.6% | 90.8% | 89.4% | 96.7% | 96% | 87.9% |
| CO[C@H]1C[C@H]2OC[C@@]2(OC(C)=O)[C@H]2[C@H](OC(=O)c3ccccc3)[C@]34OC(=O)O[C@H]3[C@H](OC(=O)[C@H](O)[C@@H](NC(=O)OC(C)(C)C)c3ccccn3)C(C)=C([C@@H](OC(=O)N(C)C)C(=O)[C@]12C)C4(C)C |  | 4.68 ×10⁻⁶ cm/s | 14.3 nM |  |  |  |  |  |  |  |
| CO[C@H]1C(=O)[C@]2(C)[C@@H](OC(=O)N(C)C)C[C@H]3OC[C@@]3(OC(C)=O)[C@H]2[C@H](OC(=O)c2ccccc2)[C@]23OC(=O)O[C@H]2[C@H](OC(=O)[C@H](O)[C@@H](NC(=O)OC(C)(C)C)c2ccccc2)C(C)=C1C3(C)C | 100% | < 1.67 ×10⁻⁶ cm/s | 15.4 nM | 90.7% | 97.5% | 93.1% | 87.4% | 95.9% | 84.7% | 86.2% |
| CO[C@H]1C[C@H]2OC[C@@]2(OC(C)=O)[C@H]2[C@H](OC(=O)c3ccccc3)[C@]34OC(=O)O[C@H]3[C@H](OC(=O)[C@H](O)[C@H](CC(C)C)NC(=O)OC(C)(C)C)C(C)=C([C@@H](OC(=O)N(C)C)C(=O)[C@]12C)C4(C)C |  | 1.07 ×10⁻⁶ cm/s | 6.44 nM |  |  |  |  |  |  |  |
| COC(=O)O[C@H]1C[C@H]2OC[C@@]2(OC(C)=O)[C@H]2[C@H](OC(=O)c3ccccc3)[C@]34OC(=O)O[C@H]3[C@H](OC(=O)[C@H](O)[C@@H](NC(=O)OC(C)(C)C)c3ccccc3)C(C)=C([C@@H](OC)C(=O)[C@]12C)C4(C)C |  | 3.93 ×10⁻⁶ cm/s | 3.84 nM |  |  |  |  |  |  |  |
| COC(=O)O[C@H]1C[C@H]2OC[C@@]2(OC(C)=O)[C@H]2[C@H](OC(=O)c3ccccc3)[C@]3(O)C[C@H](OC(=O)[C@H](O)[C@@H](NC(=O)OC(C)(C)C)c4ccccn4)C(C)=C([C@@H](OC)C(=O)[C@]12C)C3(C)C | 102% | 4.53 ×10⁻⁶ cm/s |  |  |  |  |  |  |  |  |
| CO[C@H]1C(=O)[C@]2(C)[C@@H](OC(=O)N(C)C)C[C@H]3OC[C@@]3(OC(C)=O)[C@H]2[C@H](OC(=O)c2ccccc2)[C@]23OC(=O)O[C@H]2[C@H](OC(=O)[C@H](O)[C@@H](NC(=O)OC(C)(C)C)c2ccccn2)C(C)=C1C3(C)C |  | 2.46 ×10⁻⁶ cm/s | 18.2 nM |  |  |  |  |  |  |  |
| COC(=O)O[C@H]1C[C@H]2OC[C@@]2(OC(C)=O)[C@H]2[C@H](OC(=O)c3ccccc3)[C@]3(O)C[C@H](OC(=O)[C@H](O)[C@@H](NC(=O)c4ccccc4)c4ccccc4)C(C)=C([C@@H](OC)C(=O)[C@]12C)C3(C)C | 102% | 3.32 ×10⁻⁶ cm/s |  | 88.3% | 97.8% | 94% | 89.7% | 96.9% | 107% | 90.3% |
| CO[C@H]1C(=O)[C@]2(C)[C@@H](OC)C[C@H]3OC[C@@]3(OC(C)=O)[C@H]2[C@H](OC(=O)c2ccccc2)[C@]23OC(=O)O[C@H]2[C@H](OC(=O)[C@H](O)[C@H](CC(C)C)NC(=O)OC(C)(C)C)C(C)=C1C3(C)C |  | 2.57 ×10⁻⁶ cm/s | 4.04 nM |  |  |  |  |  |  |  |
